Bioassay records from PubChem.
MrgX1 antagonist: human MrgX1 receptor antagonism, primary screen. AID 588676. B-score at 10 µM. MRGX1-HEK293 calcium flux, Fluo-4, BAM8-22 antagonism; stronger effect = lower value. actives 1.3% (n = 310,000);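 active means calcium-response B-score plate-corrected more than 3 library SD below zero, starting fluorescence within 5 deviations, no agonist response on first addition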;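 further: peak minus trough fluorescence over baseline after final BAM8-22 challenge near maximal dose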
Target sequence (Q96LB2 whole entry, looked up): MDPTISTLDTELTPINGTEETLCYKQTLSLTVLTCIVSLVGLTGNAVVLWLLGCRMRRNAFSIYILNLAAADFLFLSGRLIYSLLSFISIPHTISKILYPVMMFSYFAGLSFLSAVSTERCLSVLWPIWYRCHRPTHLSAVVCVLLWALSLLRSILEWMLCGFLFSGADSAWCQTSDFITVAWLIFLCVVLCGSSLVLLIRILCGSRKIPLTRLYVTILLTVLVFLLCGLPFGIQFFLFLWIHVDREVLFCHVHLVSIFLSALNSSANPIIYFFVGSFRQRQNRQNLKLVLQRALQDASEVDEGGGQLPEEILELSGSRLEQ
RGS4 inh: inhibitors of human RGS4. P49798. HEK293 M3R/RGS4 inducible, Fluo-4 calcium flux; stronger effect = higher value; triggered by carbachol at its EC20. B-score at 10 µM. actives 0.45% (n = 310,000). AID 463165;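 active means B-score, a plate-corrected calcium signal, over three deviations above library mean, with baseline fluorescence within five deviations of library mean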;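 further: RGS4 expression induced by doxycycline in cells with stable M3 receptor; B-score is computed from the integrated fluorescence ratio over baseline after carbachol; higher B-score means a larger calcium signal and so more RGS4 inhibition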
Target sequence (P49798 whole entry, looked up): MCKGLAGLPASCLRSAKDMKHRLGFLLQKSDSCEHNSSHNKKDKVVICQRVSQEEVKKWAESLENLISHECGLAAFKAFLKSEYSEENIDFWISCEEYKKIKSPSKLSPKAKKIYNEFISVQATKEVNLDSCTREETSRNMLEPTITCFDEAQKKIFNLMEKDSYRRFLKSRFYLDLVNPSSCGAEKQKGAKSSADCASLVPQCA
MrgX1 PAM: human MrgX1 positive allosteric modulation, primary screen; Q96LB2; AID 588675; actives 0.63% (n = 310,000); B-score at 10 µM; MrgX1-HEK293, Fluo-4 calcium flux, FDSS; stronger effect = higher value;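 active means plate-corrected calcium response at least 3 library SD above typical, normal starting fluorescence, not activating the receptor alone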;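 further: compound read alongside a low EC10 to EC30 dose of BAM8-22 agonist; peak minus trough fluorescence over baseline measured at the second addition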
RGS4 pot: RGS4 potentiation or activation; B-score at 10 µM; AID 463111; actives 0.92% (n = 310,000); HEK293 M3R/inducible RGS4, carbachol calcium flux Fluo4; stronger effect = lower value;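 active means B-score of the integrated calcium signal more than 4 SD below the library mean, with starting fluorescence not abnormally high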;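 further: negative B-score means reduced calcium response which marks RGS4 activation or potentiation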
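Material: M3R-expressing HEK293 line, RGS4 induced by doxycycline | Schedule: Overnight RGS4 induction, 30 min dye load 37 °C, 20 min compound RT | Measured by: Fluo4 fluorescence kinetic imaging of calcium | Read-out: Integrated calcium ratio converted to B score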
MrgX1 agonist: human MrgX1 receptor agonism, primary screen; MrgX1-HEK293 cells, Fluo-4 calcium fluorescence, agonist mode; stronger effect = higher value; B-score at 10 µM; actives 0.44% (n = 310,000); AID 588627;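 active means calcium response B-score plate-corrected fluorescence ratio at least 3 library SD, with starting fluorescence B-score inside 5 SD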
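Assay system: stable human MrgX1 HEK293 cell line. Quantity: 15,000 cells per well. Schedule: cells plated overnight, dye loaded 0.5 h 37 °C, 0.5 h room temperature. Detection: Fluo-4 NW calcium-flux fluorescence, kinetic read. Read-out basis: peak-minus-minimum fluorescence over baseline, converted to B scores. Control set: positive and negative control wells on each plate.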
MrgX1 antag conf: human MrgX1 receptor antagonism, re-confirmation screen; shares compounds with MrgX1 antagonist; MrgX1-HEK293, BAM8-22 calcium flux, Fluo-4; stronger effect = lower value; remaining BAM8-22 calcium response % of control (stronger effect = lower value), % at 10 µM; actives 19% (n = 2,300);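 active means remaining agonist calcium response no higher than 100% minus 3 SD of agonist-only control wells, with starting fluorescence near control levels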;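 further: agonist BAM8-22 given at a near maximal EC90 to ECmax level; peak minus minimum fluorescence divided by baseline after agonist addition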
HEK293 Ca flux: MrgX1 antagonist counter-screen hit in parental HEK293 cells. shares compounds with MrgX1 antagonist. Fluo-4 calcium fluorescence, FDSS. fluorescence ratio F(max-min)/F0 at 10 µM. actives 2% (n = 4,000);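 active means duplicate-averaged calcium fluorescence ratio at least three times the standard deviation of buffer wells, a nonspecific response in parental cells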
HEK293 Ca counter: counter-screen for MrgX1 allosteric activators: effect in parental HEK293 cells | shares compounds with MrgX1 antagonist | parental HEK293 calcium flux, Fluo-4 fluorescence ratio; stronger effect = higher value | fluorescence ratio F(max-min)/F0 at 10 µM | actives 0.4% (n = 4,000);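 active means calcium fluorescence ratio, averaged over duplicates, at least 3 SD of the buffer-well ratio, meaning a nonspecific response in receptor-free cells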;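 further: untransfected parental HEK293 lacking MrgX1 used as counterscreen for MrgX1 allosteric activators; fluorescence change taken during the second addition on a kinetic imager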
HEK293 Ca cntr2: MrgX1 activator counter-screen hit in parental HEK293 cells; shares compounds with MrgX1 antagonist; Fluo-4 calcium fluorescence (FDSS); stronger effect = higher value; fluorescence ratio F(max-min)/F0 at 10 µM; actives 8.7% (n = 4,000); AID 624115;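 active means calcium fluorescence ratio at least three times the spread of buffer wells, meaning a non-specific response in parental cells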
The depositor's hits bear a star; i = inactive; nt = not tested or not shown. In the library only some 3.5% were active in any assay of this set; here they are far more common.

SMILES	MrgX1 antagonist	RGS4 inh	MrgX1 PAM	RGS4 pot	MrgX1 agonist	MrgX1 antag conf	HEK293 Ca flux	HEK293 Ca counter	HEK293 Ca cntr2
Cc1cc(NCCCN2CCOCC2)n2c(nc3ccccc32)c1C#N	-5.99*	i	i	i	i	78.3%*	i	i	i
COc1ccc(Cn2c(C)ccc2C)cc1	-6.34*	i	i	i	i	i	i	i	i
CS(=O)(=O)N1CCCC(C(=O)NCc2ccco2)C1 (stereo not drawn)	-5.06*	i	i	i	i	i	i	i	i
COc1ccccc1-c1nnc(SCC(=O)OC(C)C)o1	-6.62*	i	i	i	i	i	i	i	i
CCc1cc(=O)[nH]c(SCc2cccnc2)n1	i	i	i	i	i	nt	nt	nt	nt
CCn1c(=O)c(CCC(=O)NCC2CCCO2)c(C)c2c(C)nn(-c3ccc(C)cc3)c21 (stereo not drawn)	i	i	i	i	i	nt	nt	nt	nt
COCCCN1C(=O)c2[nH]nc(-c3ccccc3O)c2C1c1ccc(Cl)cc1 (stereo not drawn)	-4.81*	i	i	i	i	i	i	i	i
CCN(CC)CCNc1ccnc2cc(Cl)ccc12	i	i	i	i	i	nt	nt	nt	nt
COc1ccc2c(c1)OC[C@H]1[C@H]2N2C(=O)c3cc(Br)ccc3NC(=O)[C@@]2(C)[C@H]1c1ccccc1	-7.57*	nt	i	nt	i	78.7%*	i	i	i
CCCCC(=O)Oc1c(S(=O)(=O)c2ccc(C)cc2)c(C)nn1C(C)(C)C	-5.18*	i	i	i	i	i	i	i	i
COc1ccc(-c2cc(=O)oc3c(C)c(OC(C)C(=O)NCc4ccccn4)ccc23)cc1 (stereo not drawn)	i	i	i	i	i	nt	nt	nt	nt
CCN(CC)S(=O)(=O)c1ccc(OC)c(NC(=O)c2ccc3c(c2)OCO3)c1	-7.6*	i	i	i	i	i	i	i	i
COc1cc(SC)ccc1C(=O)NCC1CCCCC1	i	i	i	i	i	nt	nt	nt	nt
CCN1C(=O)CS/C1=N\S(=O)(=O)c1ccc(Cl)cc1	i	i	i	i	i	nt	nt	nt	nt
CCOC(=O)c1ccc(OCCOc2ccccc2C)cc1	i	i	i	i	i	nt	nt	nt	nt
O=C(COc1ccccc1)N1CCc2ccccc21	i	i	i	i	i	nt	nt	nt	nt
CN(C)C/C=C(\c1ccc(Br)cc1)c1cccnc1	-4.92*	nt	i	nt	i	i	i	i	i
O=C(Cn1ccc2cc(S(=O)(=O)N3CCCC3)ccc21)NCc1ccco1	-4.55*	i	i	i	i	i	i	i	i
O=C(Nc1cccnc1)c1cc(-c2ccc(Br)cc2)on1	-8.7*	i	i	i	i	i	i	i	i
Cc1ccccc1C(=O)c1c[nH]c(C(=O)NCCc2ccccn2)c1	i	i	i	i	i	nt	nt	nt	nt
CCCc1cc(=O)[nH]c(SCCN2C(=O)c3ccccc3C2=O)n1	-5.29*	i	i	i	i	i	i	i	i
C[C@H](O)CC1=C[C@H](O)[C@@H](C)OC1=O	i	i	i	i	i	nt	nt	nt	nt
